ChEMBL document CHEMBL1148104, “New sugar-mimic alkaloids from the pods of Angylocalyx pynaertii” (J Nat Prod, 2002)

Legend:
[1] = biological target: T1, Tissue alpha-L-fucosidase (Bos taurus, UniProt Q2KIM0); assay: Inhibition of bovine epididymis alpha-L-fucosidase assessed as p-nitrophenol release by spectrophotometrically
T1 sequence (Q2KIM0 whole entry): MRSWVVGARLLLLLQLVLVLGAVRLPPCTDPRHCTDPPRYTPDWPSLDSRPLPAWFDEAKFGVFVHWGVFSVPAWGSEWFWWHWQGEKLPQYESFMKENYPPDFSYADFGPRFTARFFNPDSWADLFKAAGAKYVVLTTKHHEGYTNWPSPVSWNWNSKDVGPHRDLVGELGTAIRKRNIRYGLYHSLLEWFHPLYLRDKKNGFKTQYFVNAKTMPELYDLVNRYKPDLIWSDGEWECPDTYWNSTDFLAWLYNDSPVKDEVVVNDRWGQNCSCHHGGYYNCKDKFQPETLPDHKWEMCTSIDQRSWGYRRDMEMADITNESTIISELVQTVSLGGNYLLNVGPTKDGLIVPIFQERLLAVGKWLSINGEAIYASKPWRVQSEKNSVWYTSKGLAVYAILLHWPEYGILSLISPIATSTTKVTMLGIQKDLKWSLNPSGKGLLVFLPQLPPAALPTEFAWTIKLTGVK
In short: (§1)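 Assayed with the appropriate p-nitrophenyl glycoside substrate at each enzyme's optimum pH.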

[2] = biological target: T2, Uncharacterized protein (Sus scrofa) (UniProt I3LIR5); assay: Inhibition of pig kidney trehalase assessed as p-nitrophenol release at 1000 uM by spectrophotometrically
T2 sequence (whole entry): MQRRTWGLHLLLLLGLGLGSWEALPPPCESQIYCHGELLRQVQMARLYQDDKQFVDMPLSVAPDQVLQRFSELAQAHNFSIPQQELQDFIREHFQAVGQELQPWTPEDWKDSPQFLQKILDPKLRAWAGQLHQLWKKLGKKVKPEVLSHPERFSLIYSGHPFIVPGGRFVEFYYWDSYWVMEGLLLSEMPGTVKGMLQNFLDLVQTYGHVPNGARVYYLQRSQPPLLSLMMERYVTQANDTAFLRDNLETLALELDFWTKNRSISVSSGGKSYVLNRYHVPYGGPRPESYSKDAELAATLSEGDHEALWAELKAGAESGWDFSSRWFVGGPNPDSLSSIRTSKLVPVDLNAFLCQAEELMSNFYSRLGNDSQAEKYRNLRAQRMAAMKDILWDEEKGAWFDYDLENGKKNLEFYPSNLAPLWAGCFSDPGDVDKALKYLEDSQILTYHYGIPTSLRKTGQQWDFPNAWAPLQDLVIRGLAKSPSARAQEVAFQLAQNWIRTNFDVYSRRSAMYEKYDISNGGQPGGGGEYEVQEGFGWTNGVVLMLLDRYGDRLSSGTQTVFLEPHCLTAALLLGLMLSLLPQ

[3] = biological target: Alpha-glucosidase MAL62 (Saccharomyces cerevisiae, UniProt P07265); assay: Inhibition of yeast maltase alpha-glucosidase assessed as glucose release by Glucose B-test
[4] = Inhibition of yeast isomaltase alpha-glucosidase assessed as glucose release by Glucose B-test
[5] = system: Oryza sativa; assay: Inhibition of rice alpha-glucosidase assessed as glucose release at 1000 uM by Glucose B-test
In short: (§2)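 Disaccharide substrate suited to each enzyme, at that enzyme's optimum pH. Released D-glucose was measured colorimetrically with the Glucose B-test.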

[6] = Inhibition of yeast alpha-glucosidase assessed as p-nitrophenol release by spectrophotometrically; set-up: species or system Saccharomyces cerevisiae; in short: as §1
[7] = biological target: Lysosomal alpha-glucosidase (Rattus norvegicus) (UniProt Q6P7A9); assay: Inhibition of rat intestinal maltase assessed as glucose release at 1000 uM by Glucose B-test
In short: (§3)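 Enzyme source was brush border membranes prepared from rat small intestine. Maltase, sucrase and isomaltase activities were read with the matching disaccharide substrate at each enzyme's optimum pH, and liberated D-glucose was quantified colorimetrically by Glucose B-test.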

[8] = biological target: Sucrase-isomaltase, intestinal (Rattus norvegicus) (UniProt P23739); assay: Inhibition of rat intestinal sucrase assessed as glucose release at 1000 uM by Glucose B-test; in short: as §3
[9] = biological target: Sucrase-isomaltase, intestinal (Rattus norvegicus) (UniProt P23739); assay: Inhibition of rat intestinal isomaltase assessed as glucose release at 1000 uM by Glucose B-test; in short: as §3
[10] = organism: Rattus norvegicus; assay: Inhibition of rat epididymis alpha-mannosidase assessed as p-nitrophenol release at 1000 uM by spectrophotometrically
[11] = biological target: T3, Beta-mannosidase (Rattus norvegicus, UniProt Q4FZV0); assay: Inhibition of rat epididymis beta-mannosidase assessed as p-nitrophenol release by spectrophotometrically
T3 sequence (Q4FZV0 whole entry): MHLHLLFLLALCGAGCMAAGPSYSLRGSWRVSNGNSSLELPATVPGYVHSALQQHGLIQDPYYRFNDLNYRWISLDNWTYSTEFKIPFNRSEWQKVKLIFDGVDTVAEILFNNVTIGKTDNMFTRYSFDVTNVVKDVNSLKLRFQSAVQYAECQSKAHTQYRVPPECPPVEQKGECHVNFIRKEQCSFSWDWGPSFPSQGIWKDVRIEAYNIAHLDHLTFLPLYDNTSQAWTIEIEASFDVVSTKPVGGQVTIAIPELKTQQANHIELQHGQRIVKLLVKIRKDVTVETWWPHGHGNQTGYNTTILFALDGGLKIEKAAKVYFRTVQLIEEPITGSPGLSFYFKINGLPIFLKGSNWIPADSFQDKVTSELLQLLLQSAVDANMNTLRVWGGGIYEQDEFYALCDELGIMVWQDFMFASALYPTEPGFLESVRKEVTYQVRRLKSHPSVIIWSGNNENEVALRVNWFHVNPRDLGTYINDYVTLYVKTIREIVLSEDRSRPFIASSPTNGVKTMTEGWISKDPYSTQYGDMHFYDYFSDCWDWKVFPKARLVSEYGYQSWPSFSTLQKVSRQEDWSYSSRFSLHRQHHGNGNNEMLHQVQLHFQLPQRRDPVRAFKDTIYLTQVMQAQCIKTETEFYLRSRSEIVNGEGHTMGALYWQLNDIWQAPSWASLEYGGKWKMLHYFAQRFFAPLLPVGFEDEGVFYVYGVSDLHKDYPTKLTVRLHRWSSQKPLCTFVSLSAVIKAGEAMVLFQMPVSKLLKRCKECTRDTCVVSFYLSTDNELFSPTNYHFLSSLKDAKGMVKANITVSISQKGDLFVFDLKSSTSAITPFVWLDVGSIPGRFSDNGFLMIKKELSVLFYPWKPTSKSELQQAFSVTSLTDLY

[12] = biological target: Alpha-galactosidase (Coffea arabica) (UniProt Q42656); assay: Inhibition of coffee bean alpha-galactosidase assessed as p-nitrophenol release at 1000 uM by spectrophotometrically; in short: as §1
[13] = biological target: T4, Beta-galactosidase (Bos taurus, UniProt Q58D55); assay: Inhibition of bovine liver beta-galactosidase assessed as p-nitrophenol release by spectrophotometrically; in short: as §1
T4 sequence (Q58D55 whole entry): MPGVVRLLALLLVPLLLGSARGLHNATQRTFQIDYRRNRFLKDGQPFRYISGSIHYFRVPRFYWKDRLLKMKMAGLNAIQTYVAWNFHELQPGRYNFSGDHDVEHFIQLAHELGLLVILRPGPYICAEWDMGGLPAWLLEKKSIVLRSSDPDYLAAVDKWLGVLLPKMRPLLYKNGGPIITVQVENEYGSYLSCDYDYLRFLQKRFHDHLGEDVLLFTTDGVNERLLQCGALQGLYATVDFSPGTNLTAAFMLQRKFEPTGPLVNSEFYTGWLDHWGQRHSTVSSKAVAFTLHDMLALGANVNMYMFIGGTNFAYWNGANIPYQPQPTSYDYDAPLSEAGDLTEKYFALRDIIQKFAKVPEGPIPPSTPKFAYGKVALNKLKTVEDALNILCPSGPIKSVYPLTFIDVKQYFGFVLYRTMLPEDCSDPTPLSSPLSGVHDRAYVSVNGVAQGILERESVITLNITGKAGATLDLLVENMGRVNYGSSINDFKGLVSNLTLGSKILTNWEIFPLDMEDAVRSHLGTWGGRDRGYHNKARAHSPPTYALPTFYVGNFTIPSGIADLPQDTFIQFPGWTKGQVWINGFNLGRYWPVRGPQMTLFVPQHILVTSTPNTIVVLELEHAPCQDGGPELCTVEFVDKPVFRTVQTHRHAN

[14] = Inhibition of Aspergillus niger amyloglucosidase assessed as glucose release by Glucose B-test; in short: as §2
[15] = system: Saccharomyces cerevisiae; assay: Inhibition of yeast alpha-glucosidase assessed as p-nitrophenol release at 1000 uM by spectrophotometrically; in short: as §1
[16] = biological target: T5, Beta-mannosidase (Rattus norvegicus) (UniProt Q4FZV0); assay: Inhibition of rat epididymis beta-mannosidase assessed as p-nitrophenol release at 1000 uM by spectrophotometrically
T5 sequence (whole entry): T3 sequence (Q4FZV0 whole entry)

[17] = biological target: T6, Beta-galactosidase (Bos taurus) (UniProt Q58D55); assay: Inhibition of bovine liver beta-galactosidase assessed as p-nitrophenol release at 1000 uM by spectrophotometrically; in short: as §1
T6 sequence (whole entry): T4 sequence (Q58D55 whole entry)

[18] = biological target: T7, Tissue alpha-L-fucosidase (Bos taurus) (UniProt Q2KIM0); assay: Inhibition of bovine epididymis alpha-L-fucosidase assessed as p-nitrophenol release at 1000 uM by spectrophotometrically; in short: as §1
T7 sequence (whole entry): T1 sequence (Q2KIM0 whole entry)

[19] = system: Aspergillus niger; assay: Inhibition of Aspergillus niger amyloglucosidase assessed as glucose release at 1000 uM by Glucose B-test; in short: as §2

Chain of Sucrase-isomaltase, intestinal (Rattus norvegicus) (P23739 1-1013 limits assumed): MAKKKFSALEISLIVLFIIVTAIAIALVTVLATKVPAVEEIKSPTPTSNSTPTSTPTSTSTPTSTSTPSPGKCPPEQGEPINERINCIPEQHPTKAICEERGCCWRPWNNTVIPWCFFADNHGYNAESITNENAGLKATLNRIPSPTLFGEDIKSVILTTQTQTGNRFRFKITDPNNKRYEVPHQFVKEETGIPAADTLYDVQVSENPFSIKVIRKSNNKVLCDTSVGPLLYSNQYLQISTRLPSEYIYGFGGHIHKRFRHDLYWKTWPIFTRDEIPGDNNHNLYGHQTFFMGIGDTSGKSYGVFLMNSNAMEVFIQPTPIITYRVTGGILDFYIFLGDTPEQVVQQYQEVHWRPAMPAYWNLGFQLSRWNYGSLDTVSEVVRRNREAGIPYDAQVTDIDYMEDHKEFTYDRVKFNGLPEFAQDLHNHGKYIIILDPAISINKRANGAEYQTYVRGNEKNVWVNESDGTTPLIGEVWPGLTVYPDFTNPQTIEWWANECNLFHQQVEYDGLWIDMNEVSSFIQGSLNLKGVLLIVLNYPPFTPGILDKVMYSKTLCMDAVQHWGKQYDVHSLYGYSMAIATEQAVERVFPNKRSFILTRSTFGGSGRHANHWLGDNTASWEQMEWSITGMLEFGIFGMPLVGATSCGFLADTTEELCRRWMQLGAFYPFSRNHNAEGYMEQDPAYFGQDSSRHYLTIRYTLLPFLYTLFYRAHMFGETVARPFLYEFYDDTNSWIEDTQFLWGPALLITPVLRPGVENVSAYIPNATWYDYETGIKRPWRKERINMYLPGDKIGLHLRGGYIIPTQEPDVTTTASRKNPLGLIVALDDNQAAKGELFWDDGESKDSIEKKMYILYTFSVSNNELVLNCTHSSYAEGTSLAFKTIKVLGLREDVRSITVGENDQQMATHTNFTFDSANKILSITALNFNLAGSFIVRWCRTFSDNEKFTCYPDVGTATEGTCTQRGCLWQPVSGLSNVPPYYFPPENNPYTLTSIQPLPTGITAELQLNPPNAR
Chain of Sucrase-isomaltase, intestinal (Rattus norvegicus) (P23739 1014-1841 limits assumed): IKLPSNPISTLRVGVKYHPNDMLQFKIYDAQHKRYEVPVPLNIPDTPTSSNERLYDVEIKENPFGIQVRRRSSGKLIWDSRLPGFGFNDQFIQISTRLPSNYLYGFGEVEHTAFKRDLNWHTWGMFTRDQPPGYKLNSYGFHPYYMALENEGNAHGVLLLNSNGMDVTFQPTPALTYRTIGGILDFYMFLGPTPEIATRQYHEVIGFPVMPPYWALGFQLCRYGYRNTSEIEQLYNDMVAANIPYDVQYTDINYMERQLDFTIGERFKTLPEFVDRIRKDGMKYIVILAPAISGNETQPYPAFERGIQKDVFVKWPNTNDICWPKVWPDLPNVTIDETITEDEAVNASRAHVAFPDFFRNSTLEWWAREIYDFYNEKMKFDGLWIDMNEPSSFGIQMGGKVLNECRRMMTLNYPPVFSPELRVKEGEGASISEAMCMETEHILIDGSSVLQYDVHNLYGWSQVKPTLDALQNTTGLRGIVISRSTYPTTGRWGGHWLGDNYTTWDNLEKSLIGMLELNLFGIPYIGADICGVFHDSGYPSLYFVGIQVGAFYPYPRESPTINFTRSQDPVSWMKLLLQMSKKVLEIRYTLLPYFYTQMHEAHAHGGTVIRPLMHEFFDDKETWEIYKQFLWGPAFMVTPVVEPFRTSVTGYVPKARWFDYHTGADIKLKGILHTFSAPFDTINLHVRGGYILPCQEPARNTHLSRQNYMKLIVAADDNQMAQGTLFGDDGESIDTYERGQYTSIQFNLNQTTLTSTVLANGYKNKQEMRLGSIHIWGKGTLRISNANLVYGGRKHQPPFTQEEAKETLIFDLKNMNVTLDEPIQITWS
Chain of Lysosomal alpha-glucosidase (Rattus norvegicus) (Q6P7A9 whole entry): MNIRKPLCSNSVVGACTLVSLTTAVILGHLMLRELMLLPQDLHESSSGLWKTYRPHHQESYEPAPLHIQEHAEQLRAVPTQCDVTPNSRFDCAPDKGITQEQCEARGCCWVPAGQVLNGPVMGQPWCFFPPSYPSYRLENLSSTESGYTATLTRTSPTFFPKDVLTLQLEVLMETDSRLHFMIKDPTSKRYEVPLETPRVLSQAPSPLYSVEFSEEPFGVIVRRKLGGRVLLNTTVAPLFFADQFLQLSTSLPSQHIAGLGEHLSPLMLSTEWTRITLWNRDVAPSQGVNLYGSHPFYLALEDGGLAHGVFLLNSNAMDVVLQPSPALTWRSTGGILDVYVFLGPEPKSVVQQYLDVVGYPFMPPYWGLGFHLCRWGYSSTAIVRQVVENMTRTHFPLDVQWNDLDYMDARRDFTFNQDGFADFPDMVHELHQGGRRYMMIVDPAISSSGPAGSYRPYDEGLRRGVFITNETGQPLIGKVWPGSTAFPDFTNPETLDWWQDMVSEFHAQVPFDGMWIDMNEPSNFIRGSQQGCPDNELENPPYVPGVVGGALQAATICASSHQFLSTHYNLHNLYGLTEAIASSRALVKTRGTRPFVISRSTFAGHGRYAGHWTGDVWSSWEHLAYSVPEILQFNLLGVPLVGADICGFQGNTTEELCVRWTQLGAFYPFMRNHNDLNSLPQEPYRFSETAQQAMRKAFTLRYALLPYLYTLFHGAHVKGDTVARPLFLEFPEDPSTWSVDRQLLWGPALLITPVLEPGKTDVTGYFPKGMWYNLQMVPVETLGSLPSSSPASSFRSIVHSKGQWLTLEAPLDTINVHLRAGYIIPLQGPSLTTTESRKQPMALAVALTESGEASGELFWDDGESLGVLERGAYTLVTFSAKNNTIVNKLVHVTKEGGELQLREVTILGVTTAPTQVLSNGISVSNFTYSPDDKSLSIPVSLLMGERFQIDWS
Chain of Alpha-galactosidase (Coffea arabica) (Q42656 16-378 limits assumed): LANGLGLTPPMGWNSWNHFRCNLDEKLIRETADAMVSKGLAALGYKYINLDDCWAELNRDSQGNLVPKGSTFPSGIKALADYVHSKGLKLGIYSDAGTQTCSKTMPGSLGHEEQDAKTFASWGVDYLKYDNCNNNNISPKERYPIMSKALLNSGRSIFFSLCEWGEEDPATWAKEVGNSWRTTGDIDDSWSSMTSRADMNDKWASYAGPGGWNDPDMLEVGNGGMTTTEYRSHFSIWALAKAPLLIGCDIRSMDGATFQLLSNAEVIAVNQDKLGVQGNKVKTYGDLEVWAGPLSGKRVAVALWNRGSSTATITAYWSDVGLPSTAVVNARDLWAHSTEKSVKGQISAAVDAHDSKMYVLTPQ
Chain of Alpha-glucosidase MAL62 (P07265 whole entry): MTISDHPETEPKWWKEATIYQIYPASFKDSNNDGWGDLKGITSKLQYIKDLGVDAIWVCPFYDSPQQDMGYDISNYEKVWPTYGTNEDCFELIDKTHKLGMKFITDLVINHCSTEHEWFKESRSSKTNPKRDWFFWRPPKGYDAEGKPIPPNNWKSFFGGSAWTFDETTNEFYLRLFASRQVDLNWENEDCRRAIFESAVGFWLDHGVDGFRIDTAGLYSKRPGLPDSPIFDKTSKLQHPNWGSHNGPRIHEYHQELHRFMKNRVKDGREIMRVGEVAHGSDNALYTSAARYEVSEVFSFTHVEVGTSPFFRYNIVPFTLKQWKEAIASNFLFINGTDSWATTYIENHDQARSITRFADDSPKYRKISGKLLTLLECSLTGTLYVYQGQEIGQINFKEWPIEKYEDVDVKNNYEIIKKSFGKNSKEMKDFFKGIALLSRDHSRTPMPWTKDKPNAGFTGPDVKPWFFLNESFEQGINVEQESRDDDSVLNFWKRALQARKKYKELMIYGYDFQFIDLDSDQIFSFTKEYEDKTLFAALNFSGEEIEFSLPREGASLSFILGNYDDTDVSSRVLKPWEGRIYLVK

Row | Ki [1] [µM] | inhibition [2] [%] | IC50 [3] [µM] | IC50 [4] [µM] | inhibition [5] [%] | IC50 [6] [µM] | inhibition [7] [%] | inhibition [8] [%] | inhibition [9] [%] | inhibition [10] [%] | IC50 [11] [µM] | inhibition [12] [%] | IC50 [13] [µM] | IC50 [1] [µM] | IC50 [14] [µM] | inhibition [15] [%] | inhibition [16] [%] | inhibition [17] [%] | inhibition [18] [%] | inhibition [19] [%] | SMILES
1 | 0.0053 |  |  |  |  |  |  |  |  |  |  |  |  |  |  |  |  |  |  |  | C[C@@H]1N[C@H](CO)[C@@H](O)[C@H](O)[C@@H]1O
2 | 0.06 |  |  |  |  |  |  |  |  |  |  |  |  |  |  |  |  |  |  |  | C[C@H]1O[C@H](OC[C@H]2NC[C@@H](O)[C@@H](O)[C@@H]2O)[C@@H](O)[C@@H](O)[C@@H]1O
3 |  | < 50 | 260 | 240 |  |  |  |  |  |  |  |  |  |  |  |  |  |  |  |  | OCCN1[C@H](CO)[C@@H](O)[C@H](O)[C@H]1CO
4 |  |  |  |  | < 50 | 270 | < 50 | < 50 | < 50 | < 50 | 93 | < 50 | 30 | 150 | 160 |  |  |  |  |  | C[C@H]1N[C@H](CO)[C@@H](O)[C@@H]1O
5 |  |  |  |  | < 50 |  | < 50 | < 50 | < 50 | < 50 |  | < 50 |  |  |  | < 50 | < 50 | < 50 | < 50 | < 50 | OC[C@H]1O[C@@H](OC[C@H]2NC[C@@H](O)[C@@H]2O)[C@H](O)[C@@H](O)[C@@H]1O
6 | 0.49 |  |  |  | < 50 | 570 | < 50 | < 50 | < 50 | < 50 |  | < 50 | 420 | 1 | 510 |  | < 50 |  |  |  | C[C@H]1N[C@@H](CO)[C@H](O)[C@H]1O
7 |  |  |  |  | < 50 |  | < 50 | < 50 | < 50 | < 50 |  | < 50 |  |  |  | < 50 | < 50 | < 50 | < 50 | < 50 | OC[C@H]1NC[C@@H](O[C@@H]2O[C@H](CO)[C@@H](O)[C@H](O)[C@H]2O)[C@@H]1O
